# T cell modulator: T cell immune modulators affecting CD8 T cell-vesicle binding. actives 0.068% (n = 330,000). response (vesicle binding), % at 7 µM. 2C CD8+ T cell-vesicle binding, flow cytometry; hits give low values;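 active = response, share of CD8 T cells binding vesicles, and their 90th percentile fluorescence all below set limits, cut at about 80% in these data, passing the limit was not always enough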;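 note: values below 100% mean blocked vesicle binding to the CD8+ T cells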
#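 System: murine 2C transgenic CD8+ T lymphocytes; also added: QL9-loaded Drosophila micro-vesicles; times: binding 1.5 h at 37 °C; measured by: flow cytometry, PE anti-B7-1 (FL2) versus Alexa647 anti-CD8 (FL8), PFA-fixed; control set: Peptide-free naked vesicles (low) and QL9 vesicles with 0.7% DMSO vehicle (high)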
# Pemphigus Ab inh: blocks pemphigus antibody binding to human desmoglein-3; P32926; DSG3-coupled beads, scFv-anti-DSG3-GFP binding, flow cytometry; hits give low values; binding (percent of control), % at 10 µM; actives 0.48% (n = 310,000);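 active = binding more than 3 SD below its plate's average and above zero; inconclusive = below that plate limit but binding exactly zero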;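 note: hits lower antibody fragment binding to DSG3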
# Vif imaging: blocks HIV Vif function. inhibition, % at 7.49 µM. HEK293T cells, Vif self-association by quenched fluorescence, imaging, 24 h. actives 0.35% (n = 340,000); in the data active = inhibition above about 50%, passing the limit was not always enough; inconclusive = no clear call, values can overlap the other calls; inactive = below about 31%
# Myeloid diff MLP: promotes myeloid progenitor differentiation | ER-HoxA9 myeloid progenitors, lysozyme-GFP differentiation, flow cytometry | calls only at 10 µM | actives 1% (n = 360,000) | AID 624256;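 active = normalized GFP-positive differentiation at or above the plate's own cutoff, the solvent-only control mean plus 3 SD; inconclusive = no clear call, values can overlap the other calls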;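 note: cells exposed to compound for four days before flow analysis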
# Myeloid diff CP1: promotes myeloid progenitor differentiation; shares compounds with Myeloid diff MLP; ER-HoxA9 myeloid progenitors, GFP/Mac1 double-positive flow; calls only; actives 2% (n = 2,300); AID 651706;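 active = share of green or green-and-red cells above 9 and 9% in run 1 or 4 and 3% in run 2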
# GFP autofluor: compound fluorescence in myeloid differentiation counter-screen; ER-HoxA9 myeloid progenitors, no estrogen, GFP autofluorescence flow cytometry; vehicle wells 0%, positive control 100%; shares compounds with Myeloid diff MLP; fluorescence response, % (test concentration not listed); actives 7.4% (n = 2,300);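 active = over 5% cells positive for green fluorescent reporter, or over 2% positive for both it and APC stain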;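 note: range taken on the double positive population between DMSO and positive control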
# The depositor's hits bear a star; i = inactive; ? = inconclusive; nt = no result given; + = active, no number. Only some compounds are listed: those with a hit (about 1.7% of all), similar ones and a draw of the others.
SMILES,T cell modulator,Pemphigus Ab inh,Vif imaging,Myeloid diff MLP,Myeloid diff CP1,GFP autofluor
C/C(=C/c1ccccc1)C(=O)N1CCC(C)CC1,341,120,15,i,i,0
COc1ccc(Cn2c(C3CC3)nc3ccc(NC(=O)c4cccnc4)cc3c2=O)cc1,240,102,-2,+,i,14*
Cc1ccc(CSCC(=O)N2CCN(c3ccc(F)cc3)CC2)cc1,306,107,16,i,i,1
COc1ccc(-n2cnc3cc([N+](=O)[O-])ccc32)cc1,nt,86,-2,i,nt,nt
CCCC/C(C)=N/NC(=O)CN(c1ccc(Br)cc1)S(=O)(=O)c1ccccc1,770,98,-5,i,nt,nt
Cc1ccc(C)c2sc(N3CCN(C(=O)c4ccc([N+](=O)[O-])o4)CC3)nc12,377,?,0,i,i,0
O=C(NCc1cccnc1)NC1(C(F)(F)F)Oc2ccccc2O1,286,102,24,+,i,0
O=C(Nc1ccc(S(=O)(=O)N2CCOCC2)cc1)c1ccccc1,588,94,-4,i,nt,nt
Cc1ccc(S(=O)(=O)N2[C@H](CC(=O)OCc3ccccc3)OC[C@@H]2C(C)C)cc1,nt,nt,nt,i,nt,nt
OCC1OC(n2cnc3c(NC4CCCC4)ncnc32)C(O)C1O (configuration not stated),182,98,?,i,nt,nt
O=C(NC1CCCc2ccccc21)C(Cc1ccccc1)NS(=O)(=O)c1cccs1 (configuration not stated),325,99,-1,i,nt,nt
O=C(c1cccs1)N1CCCC1,293,72,0,i,nt,nt
CCCc1[nH]n(-c2ccc(F)cc2)c(=O)c1C=Nc1cccc(F)c1,312,94,7,i,i,2
O=C(NC1CCS(=O)(=O)C1)c1cccc(Br)c1 (configuration not stated),416,98,-1,i,nt,nt
CCC1(c2ccccc2)NC(=O)N(CC(=O)Nc2cccc(C#N)c2)C1=O (configuration not stated),559,94,0,+,i,0
CCCCCCn1cc(CN2CC(N(C)CCC)CS2(=O)=O)nn1 (configuration not stated),nt,nt,nt,i,nt,nt
O=C(Nc1cccc2ncccc12)c1ccc([N+](=O)[O-])o1,272,114,-1,+,i,0
COc1ccc(-c2csc(C(C)(O)c3cccc(OC)c3)n2)cc1 (configuration not stated),nt,nt,-33,i,nt,nt
CC(=O)Nc1ccc(S(=O)(=O)NC2(C(F)(F)F)N=C(c3ccccc3)NC2=O)cc1 (configuration not stated),462,106,nt,i,i,0
CCc1nc2ccc(C(=O)NCCc3ccccn3)cn2c1N(C)Cc1ccc(N(C)C)cc1,nt,nt,2,i,nt,nt
C/C(=N/NC(=O)CN(c1ccccc1)S(=O)(=O)c1ccccc1)c1ccccc1O,164,121,-3,i,i,0
CC(C)(C)C(=O)Nc1cc(NC(=O)C(C)(C)C)cc(C(=O)NNC(=O)c2ccncc2)c1,240,110,-3,+,i,0
N#Cc1sc2nc(C3CC3)cc(-c3ccccc3)c2c1N,153,103,2,i,nt,nt
COc1ccc(Cc2nc3ccc(C(=O)NC(C)C)cc3o2)cc1,270,108,-1,i,i,0
CC(=O)N/N=C/c1cc(C(C)(C)C)cc(/C=N/NC(C)=O)c1O,225,95,-7,+,i,0
SMILES,T cell modulator,Pemphigus Ab inh,Vif imaging,Myeloid diff MLP,Myeloid diff CP1,GFP autofluor
C=C(C)COc1ccc2c(C)c(CC(=O)OC)c(=O)oc2c1C,247,115,-37,i,i,1
COc1ccc(OC(F)(F)F)cc1CC1(C)C(=O)Nc2c(Cl)ccc(Cl)c21 (configuration not stated),nt,nt,nt,i,nt,nt
OC(c1cccc(Cl)c1)c1nc(-c2ccoc2)cs1 (configuration not stated),nt,nt,3,i,nt,nt
N=C1C(c2ccccc2)=C(O)CN1NC(=O)c1ccc(Cl)cc1,i,94,-7,i,nt,nt
COc1ccc(S(=O)(=O)N2C[C@H]3CON(C)[C@H]3C[C@H]2c2ccc(-c3cc4ccccc4o3)cc2)cc1,nt,101,-4,i,nt,nt
CCOc1ccc(-n2c(SCc3cc(=O)oc4cc(C)c(C(C)C)cc34)nnc2-c2cccnc2)cc1,321,105,0,i,nt,nt
Cc1ccc(S(=O)(=O)N2C[C@@H]3CCCC[C@@H]3[C@@H](C)[C@H]2c2cn(Cc3ccccc3)c3ncccc23)cc1,nt,94,-5,i,i,0
CCOCCCNC(=O)Cc1c(C(=O)O)[nH]c2ccc(Cl)cc12,543,104,nt,i,i,0
COc1cc(/C=C2\SC(=O)N(CC(=O)Nc3ccccc3F)C2=O)cc(Cl)c1O,276,121,?,i,i,0
COc1ccc(N2C(c3ccsc3)=Cc3cc4c(cc3C2c2c[nH]c3ccccc23)OCO4)cc1 (configuration not stated),nt,nt,nt,+,i,2
CCNC(=O)/C(C#N)=C/c1c(N(Cc2ccccc2)Cc2ccccc2)nc2ccccn2c1=O,360,109,1,+,i,0
Cc1onc(-c2ccccc2Cl)c1C(=O)N1CCCC1,449,97,1,i,nt,nt
O=c1c2ccccc2c(/C=N/NS(=O)(=O)c2ccccc2)c(O)n1-c1ccccn1,215,116,0,i,i,0
O=C(O)c1ccc(Cl)c(S(=O)(=O)Nc2ccc(OCc3ccccc3)cc2)c1,178,99,0,i,i,0
COc1ccc(CCN(C)c2ccc(S(=O)(=O)N3CCCC3)cc2[N+](=O)[O-])cc1OC,254,98,-4,i,nt,nt
NS(=O)(=O)c1ccc(NC(=S)NCc2ccccc2Cl)cc1,422,91,8,i,i,1
Cc1ccc(S(=O)(=O)Nc2cccc(-c3cn4ccsc4n3)c2)cc1,358,96,-7,i,i,1
Nc1ccc2nc(-c3ccc(-c4nc5ccc(N)cc5[nH]4)cc3)[nH]c2c1,162,nt,nt,nt,nt,nt
O=C1C2C(C(=O)N1CC1CCCO1)C1C=CC2C12CC2 (configuration not stated),558,121,5,nt,i,1
CCOc1ccc(/C=N/NC(=O)c2ccccc2Cl)cc1CN1CC2CC(C1)c1cccc(=O)n1C2 (configuration not stated),981,105,9,i,i,0
COc1ccccc1C(=O)OCC(=O)NC(=O)NC1CCCC1,171,105,24,i,nt,nt
CCOC(=O)c1ccc(NC(=O)CCNC(=O)c2ccc([N+](=O)[O-])cc2)cc1,206,133,6,i,nt,nt
Cn1c(C(=O)NCCN2CCCCCC2)cc2c(=O)n(C)c3ccccc3c21,547,114,-2,i,nt,nt
CCn1c2ccccc2c2cc(NC(=O)COC(=O)c3ccccc3F)ccc21,169,108,-9,i,nt,nt
Cc1ccc(N/C(N)=N/c2nc3c(c(=O)[nH]2)CCCC3)c(C)c1,326,108,1,+,i,1
CCCCn1c(N)c(N(CC(C)C)C(=O)Cc2ccc(S(=O)(=O)N3CCOCC3)s2)c(=O)[nH]c1=O,nt,205,20,+,+,0
COc1ccccc1CNC(=O)C1CCCN(S(=O)(=O)c2ccc3c(c2)C(C)(C)C(=O)N3C)C1 (configuration not stated),921,101,-6,i,i,0
Cc1ccc(-c2cc3nc(C)cc(C)n3n2)cc1,242,97,-1,i,nt,nt

# Screens deposited in PubChem BioAssay by several laboratories.
